ChEMBL document CHEMBL2040795, “Synthesis, biological evaluation, and structure-activity relationships of 2-[2-(benzoylamino)benzoylamino]benzoic acid analogues as inhibitors of adenovirus replication” (J Med Chem, 2012)

What was measured:
[1] = Cytotoxicity against human A549 cells assessed as viability at 30 uM after 24 hrs by XTT assay; format: cell-based; conditions: read-out: Activity
Method in brief: (§1)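 About 15000 A549 cells per well were seeded the day before. Compound was added in DMEM with 0.75 g/L NaHCO3 and 20 mM HEPES, then incubated 24 h at 37 °C, 5% CO2. XTT was added 4 h before reading formazan absorbance at 450 nm. Values are percentage viable cells, with DMSO baseline toxicity subtracted (0.15% DMSO at 30 μM, 0.30% at 60 μM).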

[2] = Cytotoxicity against human A549 cells assessed as viability at 60 uM after 24 hrs by XTT assay; format: cell-based; conditions: read-out: Activity; method in brief: as §1
[3] = system: Human adenovirus 5; test: Antiviral activity against Adenovirus type 5 F2853-5b infected in human A549 cells assessed as inhibition of viral replication at 5 uM after 24 hrs by RT-PCR analysis; format: functional; conditions: Human mastadenovirus C, A549, 24 h
Method in brief: (§2)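 Ad5-infected A549 cells incubated with compound for 24 h. DNA was then extracted and newly synthesized viral DNA quantified by real-time PCR of the hexon gene, normalized to cellular RNaseP gene. […] EC50 determined for selected compounds.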

[4] = system: Human adenovirus 5; test: Antiviral activity against Adenovirus type 5 F2853-5b infected in human A549 cells assessed as inhibition of viral replication at 15 uM after 24 hrs by RT-PCR analysis; format: functional; conditions: Human mastadenovirus C, A549, 24 h; method in brief: as §2
[5] = system: Human adenovirus 5; test: Antiviral activity against Adenovirus type 5 F2853-5b infected in human A549 cells assessed as inhibition of viral replication after 24 hrs by RT-PCR analysis; format: functional, organism-based; conditions: Human mastadenovirus C, A549, 24 h; method in brief: as §2
[6] = Chemical solubility of the compound in DMSO; format: physicochemical
[7] = Aqueous solubility of the compound in water; format: physicochemical; conditions: buffer

SMILES: O=C(Nc1ccccc1C(=O)Nc1ccccc1C(=O)O)c1ccccc1
- viability at 24 h, 30 µM [1]: 82%
- viability at 24 h, 60 µM [2]: 83%
- inhibition at 5 µM [3]: 89%
- inhibition at 15 µM [4]: 91%

SMILES: O=C(Cc1ccccc1NC(=O)c1ccccc1)Nc1ccccc1C(=O)O
- inhibition at 5 µM [3]: 0%
- inhibition at 15 µM [4]: 0%

SMILES: Cc1ccccc1C(=O)Nc1ccccc1C(=O)Nc1ccc(C(=O)O)cc1
- inhibition at 5 µM [3]: 0%
- inhibition at 15 µM [4]: 20%

SMILES: CCOC(=O)c1ccccc1NC(=O)c1ccc(NC(=O)c2ccccc2)cc1
- inhibition at 15 µM [4]: 15%

SMILES: O=C(Nc1ccccc1C(=O)Nc1ccccc1C(=O)O)c1ccc(F)cc1
- inhibition at 5 µM [3]: 76%
- inhibition at 15 µM [4]: 95%

SMILES: CCOC(=O)c1ccccc1NC(=O)c1cccc(NC(=O)c2ccccc2)c1
- inhibition at 15 µM [4]: 25%

SMILES: COc1ccc(NC(=O)c2ccccc2NC(=O)c2ccccc2F)c(C(=O)O)c1
- inhibition at 5 µM [3]: 28%
- inhibition at 15 µM [4]: 78%

SMILES: O=C(Nc1ccccc1C(=O)Nc1cc(Cl)ccc1C(=O)O)c1ccccc1F
- inhibition at 5 µM [3]: 0%
- inhibition at 15 µM [4]: 61%

SMILES: CC(C)(C)C(=O)Nc1ccccc1C(=O)Nc1ccccc1C(=O)O
- inhibition at 5 µM [3]: 45%
- inhibition at 15 µM [4]: 52%

SMILES: Cc1ccccc1C(=O)Nc1cccc(C(=O)Nc2ccccc2C(=O)O)c1
- inhibition at 5 µM [3]: 5%
- inhibition at 15 µM [4]: 7%

SMILES: O=C(Nc1cc(F)c(F)cc1C(=O)Nc1ccccc1C(=O)O)c1ccccc1F
- viability at 24 h, 30 µM [1]: 96%
- viability at 24 h, 60 µM [2]: 96%
- inhibition at 5 µM [3]: 94%
- EC50 [5]: 0.58 µM
- inhibition at 15 µM [4]: 93%

SMILES: COc1ccc(C(=O)Nc2ccccc2C(=O)O)c(NC(=O)c2ccccc2F)c1
- viability at 24 h, 30 µM [1]: 92%
- viability at 24 h, 60 µM [2]: 94%
- inhibition at 5 µM [3]: 92%
- EC50 [5]: 2.3 µM
- inhibition at 15 µM [4]: 89%

SMILES: CCOC(=O)c1cccc(NC(=O)c2ccccc2NC(=O)c2ccccc2)c1
- inhibition at 15 µM [4]: 0%

SMILES: CC(=O)Nc1ccccc1C(=O)Nc1ccccc1C(=O)O
- inhibition at 5 µM [3]: 4%
- inhibition at 15 µM [4]: 24%

SMILES: O=C(O)c1ccccc1NC(=O)c1ccccc1NC(=O)C1CCCCC1
- inhibition at 5 µM [3]: 20%
- inhibition at 15 µM [4]: 55%

SMILES: Cc1ccc(C(=O)Nc2ccccc2C(=O)Nc2ccccc2C(=O)O)cc1
- inhibition at 5 µM [3]: 0%
- inhibition at 15 µM [4]: 85%

SMILES: O=C(Nc1ccc(C(=O)Nc2ccccc2C(=O)O)cc1)c1ccccc1
- inhibition at 15 µM [4]: 47%

SMILES: CCOC(=O)c1ccccc1NC(=O)c1ccccc1NC(=O)c1ccccc1
- solubility [6]: Insoluble
- solubility [7]: Insoluble

SMILES: CS(=O)(=O)Nc1ccccc1C(=O)Nc1ccccc1C(=O)O
- inhibition at 5 µM [3]: 0%
- inhibition at 15 µM [4]: 23%

SMILES: CCOC(=O)c1ccc(NC(=O)c2ccccc2NC(=O)c2ccccc2)cc1
- inhibition at 15 µM [4]: 8%

SMILES: O=C(Nc1ccc(Cl)cc1C(=O)Nc1ccccc1C(=O)O)c1ccccc1F
- viability at 24 h, 30 µM [1]: 91%
- viability at 24 h, 60 µM [2]: 88%
- inhibition at 5 µM [3]: 89%
- EC50 [5]: 0.57 µM
- inhibition at 15 µM [4]: 91%

SMILES: O=C(Nc1ccccc1C(=O)Nc1ccccc1C(=O)O)c1ccccc1F
- viability at 24 h, 30 µM [1]: 85%
- viability at 24 h, 60 µM [2]: 83%
- inhibition at 5 µM [3]: 96%
- EC50 [5]: 2.3 µM
- inhibition at 15 µM [4]: 98%

SMILES: NC(=O)c1ccccc1NC(=O)c1cccc(NC(=O)c2ccccc2)c1
- inhibition at 5 µM [3]: 0%
- inhibition at 15 µM [4]: 19%

SMILES: COc1ccc(C(=O)O)c(NC(=O)c2ccccc2NC(=O)c2ccccc2F)c1
- inhibition at 5 µM [3]: 0%
- inhibition at 15 µM [4]: 0%

SMILES: O=C(O)CCC(=O)Nc1ccccc1C(=O)Nc1ccccc1C(=O)O
- inhibition at 5 µM [3]: 0%
- inhibition at 15 µM [4]: 0%

SMILES: COc1ccc(NC(=O)c2ccccc2F)c(C(=O)Nc2ccccc2C(=O)O)c1
- viability at 24 h, 30 µM [1]: 84%
- viability at 24 h, 60 µM [2]: 84%
- inhibition at 5 µM [3]: 91%
- EC50 [5]: 1.4 µM
- inhibition at 15 µM [4]: 97%

SMILES: Cc1ccc(C(=O)Nc2ccccc2C(=O)Nc2ccccc2C)cc1
- inhibition at 5 µM [3]: 0%
- inhibition at 15 µM [4]: 12%

SMILES: O=C(O)c1ccc(NC(=O)c2ccccc2NC(=O)c2ccccc2)cc1
- inhibition at 15 µM [4]: 8%

SMILES: O=C(Nc1cc(Cl)ccc1C(=O)Nc1ccccc1C(=O)O)c1ccccc1F
- inhibition at 5 µM [3]: 57%
- inhibition at 15 µM [4]: 78%

SMILES: O=C(Nc1ccccc1C(=O)Nc1cc(F)c(F)cc1C(=O)O)c1ccccc1F
- inhibition at 5 µM [3]: 0%
- inhibition at 15 µM [4]: 0%

SMILES: Cc1ccc(NC(=O)c2ccccc2NC(=O)c2ccccc2C(=O)O)cc1
- inhibition at 5 µM [3]: 0%
- inhibition at 15 µM [4]: 0%

SMILES: O=C(Nc1ccccc1C(=O)Nc1ccccc1C(=O)O)c1cccc(F)c1
- inhibition at 5 µM [3]: 41%

SMILES: COc1ccc(C(=O)Nc2ccccc2C(=O)Nc2ccccc2C(=O)O)cc1
- inhibition at 5 µM [3]: 0%
- inhibition at 15 µM [4]: 67%

SMILES: O=C(Nc1cccc(C(=O)Nc2ccccc2C(=O)O)c1)c1ccccc1
- inhibition at 15 µM [4]: 39%

SMILES: O=C(Nc1ccccc1C(=O)Nc1ccc(Cl)cc1C(=O)O)c1ccccc1F
- inhibition at 5 µM [3]: 0%
- inhibition at 15 µM [4]: 0%

SMILES: Cc1ccc(S(=O)(=O)Nc2ccccc2C(=O)Nc2ccccc2C(=O)O)cc1
- inhibition at 5 µM [3]: 2%
- inhibition at 15 µM [4]: 8%

SMILES: O=C(Cc1ccccc1)Nc1ccccc1C(=O)Nc1ccccc1C(=O)O
- inhibition at 5 µM [3]: 32%
- inhibition at 15 µM [4]: 21%

SMILES: O=C(O)Cc1ccccc1NC(=O)c1ccccc1NC(=O)c1ccccc1
- inhibition at 5 µM [3]: 0%
- inhibition at 15 µM [4]: 0%

SMILES: O=C(Nc1ccccc1C(=O)Nc1ccccc1)c1ccccc1
- inhibition at 15 µM [4]: 18%

SMILES: Nc1ccn(C[C@@H](CO)OCP(=O)(O)O)c(=O)n1 [CIDOFOVIR]
- viability at 24 h, 30 µM [1]: 100%
- viability at 24 h, 60 µM [2]: 98%

SMILES: O=C(O)c1cccc(NC(=O)c2ccccc2NC(=O)c2ccccc2)c1
- inhibition at 15 µM [4]: 8%
